Our source for the IC50, MDA content and Arrhythmia score values is ChEMBL document CHEMBL1134786, “Novel potent inhibitors of lipid peroxidation with protective effects against reperfusion arrhythmias” (J Med Chem, 2001).

Test [1] is filed under the species Rattus norvegicus. Kind of test: Evaluated for the interaction with 0.2 mM of the stable free radical DPPH. The class given is functional. The essentials:
(§1)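 Compounds were reacted with the stable free radical DPPH at 0.2 mM. The IC50 (mM) is the concentration that reacts with half of the radical.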
(The DPPH test is a chemical assay of radical scavenging.)

The species named for test [2] is Rattus norvegicus. Kind of test: Inhibition of in vitro peroxidation (LP) of rat Hepatic microsomal membrane lipid. The class given is functional. In a few lines:
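Rat liver microsomal membranes were subjected to lipid peroxidation induced by ferrous ions and ascorbate. Values are mean ± SEM, n = 3.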

The species entered for test [3] is Rattus norvegicus. Description: The compound was evaluated for the interaction with 0.2 mM of the stable free radical DPPH. The class given is functional. The essentials: as §1
Test [4] is filed under the species Rattus norvegicus. Description: Effect of compound on in vitro accumulation of MDA content in heart at concentration of 5 uM. The format is functional.
The species named for test [5] is Rattus norvegicus. Kind of test: Effect on in vitro myocardial electrical activity (arrhythmia score) at 5 uM. The class given is functional, Myocardium.
The species entered for test [6] is Rattus norvegicus. Kind of test: Effect on in vitro accumulation of MDA content in heart, at conc of 5 uM. The format is functional.

As a reminder, the IC50 is the concentration needed to halve the response being measured. A higher IC50 goes with a need for much substance. As to `Cc1c(C)c2c(c(C)c1O)CCC(C)(C(=O)Nc1ccc3c(c1)Cc1cc(NC(=O)CCCCC4CCSS4)ccc1-3)O2` (stereo not given), the IC50 in the test listed under Rattus norvegicus [1] is 20 µM; in the test filed under Rattus norvegicus [2] it was 2.58 µM.
For `Cc1c(C)c2c(c(C)c1O)CCC(C)(C(=O)O)O2` (stereo not given) [TROLOX], the half-maximal inhibitory concentration (IC50) turned out to be 45 µM in the test filed under Rattus norvegicus [3] and 24.8 µM in the test listed under Rattus norvegicus [2]. The MDA content in the test listed under Rattus norvegicus [4] is recorded as 1.07 uM (g of tissue)-1. This molecule also registered an Arrhythmia score in the test listed under Rattus norvegicus [5] of 3.15.
As for `O=C(O)CCCCC1CCSS1` (stereo not drawn) [LIPOIC ACID, ALPHA], the IC50 in the test filed under Rattus norvegicus [1] is more than 400 µM; in the test listed under Rattus norvegicus [2], more than 1000 µM. Also, the MDA content in the test filed under Rattus norvegicus [6] is 1.03 µM (g of tissue)-1. Further, the Arrhythmia score in the test listed under Rattus norvegicus [5] came to 6.3.
